Values joined by “and” are separate entries in the source; they are usually repeats but may differ in a detail not shown here. Identical values can stand only once.
System: Fibroblast
Experiment: Multiplex assay against human fibroblast
Type: toxicity, cell-based
Method in brief: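 Cells stained live at seeding with Hoechst33342, BioTracker Green Microtubule Cytoskeleton Dye, MitoTracker Red and Annexin V Alexa Fluor 680 were imaged on a CQ1 microscope at 37°C and 5% CO2 after compound addition. Their classification by CellPathfinder machine-learning gating ran from Hoechst high-intensity objects versus normal cells, to healthy, pyknosed or fragmented nuclei among normal cells, to mitotic or apoptotic among pyknosed cells. Tubulin, mitochondrial-mass and membrane-permeability phenotypes are per cents of healthy-nucleus cells.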

[1] = 12 h, 1 µM, compound concentration 1 uM
[2] = 12 h, 10 µM, compound concentration 10 uM
[3] = 24 h, 1 µM, compound concentration 1 uM
[4] = 24 h, 10 µM, compound concentration 10 uM
[5] = 48 h, 1 µM, compound concentration 1 uM
[6] = 48 h, 10 µM, compound concentration 10 uM

Compound: CC(C)c1ccc(/C=N/NC(=O)c2ccc(O)cc2)cc1
- Population Apoptotic (%) [1]: 12.07% and 15.38%
- Population Fragmented Nuclei (%) [1]: 10.89% and 4%
- Population Healthy Nuclei (%) [1]: 60.4% and 76.5%
- Population Hoechst High Intensity Objects (%) [1]: 0%
- Population Membrane Permeable-Phenotype (%) [1]: 4.1% and 2.61%
- Population Mitochondria Different-Phenotype (%) [1]: 6.56% and 9.15%
- Population Mitotic Cells (%) [1]: 87.93% and 84.62%
- Population Normal (%) [1]: 100%
- Population Pyknosed Nuclei (%) [1]: 28.71% and 19.5%
- Population Tubulin-Different-Phenotype (%) [1]: 12.3% and 17.65%
- Total Cell Count [1]: 202 and 200
- Population Fragmented Nuclei (%) [2]: 13.41% and 4.65%
- Population Healthy Nuclei (%) [2]: 61.45% and 73.02%
- Population Hoechst High Intensity Objects (%) [2]: 0%
- Population Membrane Permeable-Phenotype (%) [2]: 8.18% and 2.55%
- Population Mitochondria Different-Phenotype (%) [2]: 6.36% and 9.55%
- Population Mitotic Cells (%) [2]: 95.56% and 77.08%
- Population Normal (%) [2]: 100%
- Population Pyknosed Nuclei (%) [2]: 25.14% and 22.33%
- Population Tubulin-Different-Phenotype (%) [2]: 20% and 17.2%
- Total Cell Count [2]: 179 and 215
- Population Apoptotic (%) [3]: 15% and 14.81%
- Population Fragmented Nuclei (%) [3]: 10.53% and 4.39%
- Population Healthy Nuclei (%) [3]: 71.93% and 82.44%
- Population Hoechst High Intensity Objects (%) [3]: 0%
- Population Membrane Permeable-Phenotype (%) [3]: 1.83% and 3.55%
- Population Mitochondria Different-Phenotype (%) [3]: 4.27% and 7.1%
- Population Mitotic Cells (%) [3]: 85% and 85.19%
- Population Normal (%) [3]: 100%
- Population Pyknosed Nuclei (%) [3]: 17.54% and 13.17%
- Population Tubulin-Different-Phenotype (%) [3]: 12.2% and 18.34%
- Total Cell Count [3]: 228 and 205
- Population Fragmented Nuclei (%) [4]: 10.93% and 4.82%
- Population Healthy Nuclei (%) [4]: 66.12% and 76.75%
- Population Hoechst High Intensity Objects (%) [4]: 0%
- Population Membrane Permeable-Phenotype (%) [4]: 5.79% and 3.43%
- Population Mitochondria Different-Phenotype (%) [4]: 7.44% and 5.14%
- Population Mitotic Cells (%) [4]: 95.24% and 83.33%
- Population Normal (%) [4]: 100%
- Population Pyknosed Nuclei (%) [4]: 22.95% and 18.42%
- Population Tubulin-Different-Phenotype (%) [4]: 14.88% and 16%
- Total Cell Count [4]: 183 and 228
- Population Apoptotic (%) [5]: 27.27% and 44.44%
- Population Fragmented Nuclei (%) [5]: 8% and 5.96%
- Population Healthy Nuclei (%) [5]: 87.11% and 89.91%
- Population Hoechst High Intensity Objects (%) [5]: 0%
- Population Membrane Permeable-Phenotype (%) [5]: 1.02% and 3.57%
- Population Mitotic Cells (%) [5]: 72.73% and 55.56%
- Population Normal (%) [5]: 100%
- Population Pyknosed Nuclei (%) [5]: 4.89% and 4.13%
- Population Tubulin-Different-Phenotype (%) [5]: 9.18% and 15.31%
- Total Cell Count [5]: 225 and 218
- Population Apoptotic (%) [6]: 40% and 30%
- Population Fragmented Nuclei (%) [6]: 13.54% and 4.26%
- Population Healthy Nuclei (%) [6]: 78.65% and 87.23%
- Population Hoechst High Intensity Objects (%) [6]: 0%
- Population Membrane Permeable-Phenotype (%) [6]: 3.31% and 2.44%
- Population Mitochondria Different-Phenotype (%) [6]: 6.62% and 1.95%
- Population Mitotic Cells (%) [6]: 60% and 70%
- Population Normal (%) [6]: 100%
- Population Pyknosed Nuclei (%) [6]: 7.81% and 8.51%
- Population Tubulin-Different-Phenotype (%) [6]: 10.6% and 14.63%
- Total Cell Count [6]: 192 and 235

Compound: Cn1cnc(-c2cnc(O[C@H]3CCN(C(=O)Cc4ccc(OC(F)(F)F)cc4)C[C@H]3F)c(C(N)=O)c2)c1
- Population Apoptotic (%) [1]: 14%
- Population Healthy Nuclei (%) [1]: 57.67% and 77.82%
- Population Hoechst High Intensity Objects (%) [1]: 0%
- Population Mitotic Cells (%) [1]: 86% and 87.5%
- Population Normal (%) [1]: 100%
- Population Pyknosed Nuclei (%) [1]: 26.46% and 13.39%
- Population Apoptotic (%) [2]: 14.93% and 26.53%
- Population Healthy Nuclei (%) [2]: 58.85% and 71.95%
- Population Hoechst High Intensity Objects (%) [2]: 0%
- Population Mitotic Cells (%) [2]: 85.07% and 73.47%
- Population Normal (%) [2]: 100%
- Population Pyknosed Nuclei (%) [2]: 29.65% and 22.17%
- Population Apoptotic (%) [3]: 8.89% and 19.35%
- Population Healthy Nuclei (%) [3]: 68.08% and 79.62%
- Population Hoechst High Intensity Objects (%) [3]: 0%
- Population Mitotic Cells (%) [3]: 91.11% and 80.65%
- Population Normal (%) [3]: 100%
- Population Pyknosed Nuclei (%) [3]: 21.13% and 11.7%
- Population Healthy Nuclei (%) [4]: 69.48% and 75.54%
- Population Hoechst High Intensity Objects (%) [4]: 0%
- Population Mitotic Cells (%) [4]: 93.62% and 75.76%
- Population Normal (%) [4]: 100%
- Population Pyknosed Nuclei (%) [4]: 18.88% and 11.87%
- Population Apoptotic (%) [5]: 25%
- Population Healthy Nuclei (%) [5]: 78.48% and 79.12%
- Population Hoechst High Intensity Objects (%) [5]: 0%
- Population Mitotic Cells (%) [5]: 75% and 83.33%
- Population Normal (%) [5]: 100%
- Population Pyknosed Nuclei (%) [5]: 8.44% and 6.59%
- Population Apoptotic (%) [6]: 33.33% and 57.14%
- Population Healthy Nuclei (%) [6]: 77.93% and 84.75%
- Population Hoechst High Intensity Objects (%) [6]: 0%
- Population Mitotic Cells (%) [6]: 66.67% and 42.86%
- Population Normal (%) [6]: 100%
- Population Pyknosed Nuclei (%) [6]: 3.1% and 4.96%

Compound: O=C1NCc2ccc3c(-c4cccc(Cl)c4)c[nH]c3c21
- Population Apoptotic (%) [1]: 13.51% and 26.32%
- Population Fragmented Nuclei (%) [1]: 16.45% and 5.58%
- Population Healthy Nuclei (%) [1]: 59.21% and 76.74%
- Population Hoechst High Intensity Objects (%) [1]: 0%
- Population Membrane Permeable-Phenotype (%) [1]: 4.44% and 3.64%
- Population Mitochondria Different-Phenotype (%) [1]: 8.89% and 8.48%
- Population Mitotic Cells (%) [1]: 86.49% and 73.68%
- Population Normal (%) [1]: 100%
- Population Pyknosed Nuclei (%) [1]: 24.34% and 17.67%
- Population Tubulin-Different-Phenotype (%) [1]: 10% and 13.33%
- Total Cell Count [1]: 152 and 215
- Population Apoptotic (%) [2]: 23.21% and 34.92%
- Population Fragmented Nuclei (%) [2]: 9.88% and 1.93%
- Population Healthy Nuclei (%) [2]: 57.56% and 67.63%
- Population Hoechst High Intensity Objects (%) [2]: 0%
- Population Membrane Permeable-Phenotype (%) [2]: 3.03% and 5%
- Population Mitochondria Different-Phenotype (%) [2]: 15.15% and 17.86%
- Population Mitotic Cells (%) [2]: 76.79% and 65.08%
- Population Normal (%) [2]: 100%
- Population Pyknosed Nuclei (%) [2]: 32.56% and 30.43%
- Population Tubulin-Different-Phenotype (%) [2]: 8.08% and 17.14%
- Total Cell Count [2]: 172 and 207
- Population Apoptotic (%) [3]: 18.75% and 20.59%
- Population Fragmented Nuclei (%) [3]: 13.25% and 6.58%
- Population Healthy Nuclei (%) [3]: 65.56% and 79.42%
- Population Hoechst High Intensity Objects (%) [3]: 0%
- Population Membrane Permeable-Phenotype (%) [3]: 7.07% and 4.66%
- Population Mitochondria Different-Phenotype (%) [3]: 10.1% and 5.18%
- Population Mitotic Cells (%) [3]: 81.25% and 79.41%
- Population Normal (%) [3]: 100%
- Population Pyknosed Nuclei (%) [3]: 21.19% and 13.99%
- Population Tubulin-Different-Phenotype (%) [3]: 13.13% and 9.84%
- Total Cell Count [3]: 151 and 243
- Population Apoptotic (%) [4]: 30.77% and 40.54%
- Population Fragmented Nuclei (%) [4]: 11.59% and 4.85%
- Population Healthy Nuclei (%) [4]: 64.63% and 77.18%
- Population Hoechst High Intensity Objects (%) [4]: 0%
- Population Membrane Permeable-Phenotype (%) [4]: 3.77%
- Population Mitochondria Different-Phenotype (%) [4]: 12.26% and 8.81%
- Population Mitotic Cells (%) [4]: 69.23% and 59.46%
- Population Normal (%) [4]: 100%
- Population Pyknosed Nuclei (%) [4]: 23.78% and 17.96%
- Population Tubulin-Different-Phenotype (%) [4]: 9.43% and 8.81%
- Total Cell Count [4]: 164 and 206
- Population Apoptotic (%) [5]: 20.83% and 38.89%
- Population Fragmented Nuclei (%) [5]: 10.71% and 5.78%
- Population Healthy Nuclei (%) [5]: 75% and 86.22%
- Population Hoechst High Intensity Objects (%) [5]: 0%
- Population Membrane Permeable-Phenotype (%) [5]: 4.76% and 5.67%
- Population Mitotic Cells (%) [5]: 79.17% and 61.11%
- Population Normal (%) [5]: 100%
- Population Pyknosed Nuclei (%) [5]: 14.29% and 8%
- Population Tubulin-Different-Phenotype (%) [5]: 7.94% and 9.28%
- Total Cell Count [5]: 168 and 225
- Population Apoptotic (%) [6]: 20% and 60%
- Population Fragmented Nuclei (%) [6]: 11.49% and 4.95%
- Population Healthy Nuclei (%) [6]: 77.01% and 82.67%
- Population Hoechst High Intensity Objects (%) [6]: 0%
- Population Membrane Permeable-Phenotype (%) [6]: 2.24% and 5.99%
- Population Mitochondria Different-Phenotype (%) [6]: 10.45% and 5.99%
- Population Mitotic Cells (%) [6]: 80% and 40%
- Population Normal (%) [6]: 100%
- Population Pyknosed Nuclei (%) [6]: 11.49% and 12.38%
- Population Tubulin-Different-Phenotype (%) [6]: 5.97% and 10.18%
- Total Cell Count [6]: 174 and 202

Source: ChEMBL document CHEMBL5724801, “EUbOPEN Chemogenomics Library - Multiplex” (2024)
